PostGolgi yeast: growth inhibition of a yeast mutant, post-Golgi transport screen | post-Golgi transport phenotypic cell assay | inhibition, % at 10 µM | 98,000 compounds, 0.9% hits | AID 739;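 further: yeast cells grown in 1536-well plates; yeast grown about 18 h at 30C before absorbance read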
tolC growth inh: growth inhibitors of E. coli BW25113 tolC mutant; OD615; growth inhibition, % at 10 µM (by protocol); 65,000 compounds, 2.2% hits; AID 573;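 active means growth inhibition at or above a cutoff equal to the mean over every tested compound plus 3 SD, cut at about 60% in these data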;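 further: growth measured after 20 h incubation at 37 °C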
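test system = E. coli BW25113 ΔtolC::kan bacteria | medium = LB with kanamycin 50 µg/mL | signal = OD at 615 nm | schedule = 37 °C, 20 h exposure | evaluation = % inhibition of E. coli growth | compound dosing = one dose of 10 µM final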
HePTP inh: inhibitors of human HePTP phosphatase; recombinant HePTP phosphatase activity, OD absorbance; inhibition, % at 20 µM; 110,000 compounds, 0.64% hits; AID 521; in the data active means inhibition above about 50%;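 further: plate controls were vehicle for no effect and reference inhibitor for full effect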
Target sequence (P35236 whole entry, looked up): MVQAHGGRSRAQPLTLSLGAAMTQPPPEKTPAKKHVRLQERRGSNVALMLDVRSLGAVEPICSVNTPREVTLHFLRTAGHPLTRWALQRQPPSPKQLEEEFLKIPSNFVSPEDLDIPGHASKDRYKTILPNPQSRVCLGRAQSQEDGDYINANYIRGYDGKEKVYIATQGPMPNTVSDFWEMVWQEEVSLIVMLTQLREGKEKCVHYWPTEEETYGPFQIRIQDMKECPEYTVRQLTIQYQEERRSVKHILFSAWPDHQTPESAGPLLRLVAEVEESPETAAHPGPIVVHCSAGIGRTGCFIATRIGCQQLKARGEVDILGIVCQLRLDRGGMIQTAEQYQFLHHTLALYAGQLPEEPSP
PLAP activator: activates human placental alkaline phosphatase. activation fold at 20 µM. P05187. AID 696. 96,000 compounds, 1.2% hits. purified PLAP enzyme, luminescent substrate read-out; hits give high values; in the data active means activation fold above about 2
PostGolgi ctrl: yeast control strain growth, post-Golgi counter-screen; efflux-deficient yeast background strain, growth absorbance A615, 16 h; 98,000 compounds, 5% hits; AID 738; inhibition, % at 10 µM
E coli WT exp: blocks growth of wild type E. coli BW25113; OD600 absorbance; growth inhibition, % at 100 µM; 98,000 compounds, 0.15% hits;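 active means growth inhibition above about 50% at one test dose, limit read from the data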;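 further: growth measured after 20 h incubation at 37 °C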
Starred values were filed as active, the others as inactive; nt = no result given. Shown are actives, neighbours in structure and some others; about 5.5% of the full set was active somewhere. Unless noted, no stated cut-off is given here; in the data, active means inhibition above about 30%; inactive means the rest.

SMILES	PostGolgi yeast	tolC growth inh	HePTP inh	PLAP activator	PostGolgi ctrl	E coli WT exp
CN1CCN(C(=O)c2cc(Cl)ccc2Cl)CC1	-0.5	-6.0	-5.0	0.8	31.3*	4.0
CCOc1cccc(C2NC(=O)NC(C)=C2C(=O)OCc2ccc(OC)cc2)c1 (stereo not given)	nt	nt	-6.9	nt	nt	nt
C=CC(=O)NC(NC(=O)C=C)c1ccc(F)cc1	nt	nt	6.2	nt	nt	nt
Cn1c(CNc2ccc(O)cc2)nc2ccccc21	nt	nt	-4.9	nt	nt	nt
Cc1ccc(NC(=O)c2c(-c3c(F)cccc3Cl)noc2C)cc1	nt	nt	5.5	nt	nt	nt
CCCCCCSC1=C(C#N)C(c2ccccc2)CC(=O)N1 (stereo not given)	35.8*	1.7	9.1	1.1	56.6*	-6.0
CN(C(=S)Nc1ccc(F)cc1)C1(c2ccccc2Cl)CCCCC1=O (stereo not given)	8.9	nt	nt	0.9	35.7*	-8.0
Cc1ccccc1-n1c(O)c(C=NCc2ccccc2F)c(=O)[nH]c1=O	nt	nt	-2.4	nt	nt	nt
O=C(c1cc2ccccc2oc1=O)N(Cc1ccco1)Cc1cccs1	-5.4	17.6	3.3	1	49.4*	3.0
Cc1cc(N2CCCCC2)nc2ccc(NC(=O)c3ccc(Br)o3)cc12	4.8	nt	nt	1.6	-21.5	1.0
Cc1ccc2nsnc2c1NC(=O)c1ccc(OCc2ccccc2)cc1	nt	nt	2.6	nt	nt	nt
Cn1c(NC(=O)CCc2ccccc2)cc(=O)n(C)c1=O	-5.2	1.9	3.7	0.8	35.9*	2.0
COc1ccccc1-c1cc(C(=O)O)c2ccccc2n1	nt	nt	0.8	nt	nt	nt
O=C(Nc1cccc(Cl)c1)Nc1nccs1	-4.2	68.8*	4.8	1	8.9	77.0*
CCOc1cc(CNCCO)cc(Br)c1OCc1ccccc1Cl	3.4	nt	nt	1.5	15.2	48.0
O=C1NC(=O)/C(=C/c2ccc(-c3ccc(O)c(C(=O)O)c3)o2)S1	nt	nt	102.4*	nt	nt	nt
Cc1cc(/C=C2\C(=O)NC(=O)N(c3cccc(F)c3)C2=O)c(C)n1-c1cccc([N+](=O)[O-])c1	nt	nt	-6.9	nt	nt	nt
O=C(O)c1cc(-c2ccc(/C=C3/Sc4ccccc4C3=O)o2)ccc1O	nt	nt	102.1*	nt	nt	nt
O=C(CS(=O)c1ccc(C(F)(F)F)cc1[N+](=O)[O-])Oc1ccc(Cl)cc1 (stereo not given)	4.8	nt	nt	0.8	4.3	-6.0
Cc1cc2nc(-c3cc(NC(=O)c4ccco4)ccc3O)oc2cc1C	nt	nt	7.4	nt	nt	nt
COc1cccc(-c2cc(C(=O)N3CCCCCC3)no2)c1	3.8	29.1	11.2	1.5	-0.2	-2.0
CCOc1cc(C2Nc3ccccc3C(=O)N2Cc2ccco2)ccc1OCc1ccccc1Cl (stereo not given)	nt	nt	-14.2	nt	nt	nt
O=C(CCNc1ccc2ccccc2c1)c1ccc(Cl)c(Cl)c1	nt	nt	-1.0	nt	nt	nt
Cc1cc(C)nc(NC2=NCC(=O)N2c2ccccc2)n1	-0.5	4.4	3.7	2.4*	1.6	-5.0
CCOC(=O)c1c(C)oc2ccc(NS(=O)(=O)c3cc(Cl)ccc3Cl)cc12	nt	nt	5.0	nt	nt	nt
SMILES	PostGolgi yeast	tolC growth inh	HePTP inh	PLAP activator	PostGolgi ctrl	E coli WT exp
O=C(COc1ccc2ccccc2c1)N/N=C/c1ccccc1[N+](=O)[O-]	nt	nt	3.7	nt	nt	nt
CCCNc1nc(N2CCOCC2)nc(N2CCOCC2)n1	-0.2	-13.3	-9.0	1	-3.4	3.0
O=C(Nc1ccc(I)cc1Cl)c1cccc(Cl)c1Cl	nt	nt	2.8	nt	nt	nt
CC(=C\C(=O)O)/C(=C/c1ccc2ccccc2n1)C(=O)O	nt	nt	14.7	nt	nt	nt
CN1CC(=O)N/C1=N\C(=O)Nc1ccc2c(c1)N(C)C(=O)CS2	0.4	-16.2	-3.1	2.8*	-1.5	0.0
CCCCCOC(=O)C1=C(C)Nc2nnnn2C1c1ccccc1Cl (stereo not given)	45.5*	nt	nt	1.3	47.7*	13.0
COc1ccccc1CC(=O)O/N=C(\N)Cc1cccc2ccccc12	-3.3	nt	nt	1	30.2*	8.0
CN(C)c1cccc(C(=O)Nc2cc(Cl)ccc2Cl)c1	nt	nt	4.2	nt	nt	nt
CC(NC(=O)Nc1nnc(C(F)(F)F)s1)(C(F)(F)F)C(F)(F)F	3.8	2.9	-2.8	1	16.5	71.0*
O=c1c2c(-c3ccco3)csc2nc(SCc2cn3cccnc3n2)n1-c1ccccc1	-5.3	28.6	3.1	1.6	35.9*	-4.0
O=C1CC(C(=O)N(c2cccc(F)c2)C(C(=O)NC2CCCC2)c2ccccn2)CS1 (stereo not given)	3.7	-10.7	5.5	1.4	37.3*	-2.0
CCOC(=O)C1CCCN(CC(=O)Nc2c(C(=O)OC)[nH]c3ccc(Cl)cc23)C1 (stereo not given)	-9.7	13.4	8.2	1.6	39.1*	10.0
NC1=NC(=O)/C(=C/c2ccccc2OCc2cccc3ccccc23)S1	nt	nt	3.6	nt	nt	nt
COC(=O)c1c(C)c2c(C)cc3ccccn3c-2c1C(=O)OC	-2.4	nt	nt	1.1	-0.1	-1.0
COCCOc1ccc(C(F)(F)F)cc1Nc1nc2ccccc2o1	-2.7	16.9	0.2	1.1	54.1*	-3.0
O=C(O)CCn1c2c(c3ccccc31)CCCC2	2.2	nt	2.7	1.4	47.9*	-4.0
CC1CC(C)CN(C(=O)c2ccc3c(=O)n(Cc4ccc5c(c4)OCO5)c(=S)[nH]c3c2)C1 (stereo not given)	-3.2	nt	nt	1.5	35.8*	-15.0
CCOC(=O)c1c(-c2cccs2)csc1NC(=O)CNCCN1CCOCC1	2.7	nt	nt	2*	6.1	1.0
Cc1ccc2nc(C)cc(OCC(=O)O)c2c1	44.2*	-21.5	5.6	0.9	2.8	-2.0
Cc1ccc2c(c1)c1ncnc(N3CCC4(CC3)OCCO4)c1n2C	-2.5	17.8	1.1	1.4	19.0	4.0
COc1cccc(/C=N/NC(=O)CCc2c(C)n[nH]c2C)c1	-2.5	nt	10.8	2.1*	15.0	-1.0
Cc1ccccc1NC(=O)C(=O)NCCN1CCNCC1	nt	nt	7.2	nt	nt	nt
O=c1cc(CO)oc(CN2CCN(c3ccccc3)CC2)c1O	2.7	-12.1	nt	1	1.5	-8.0
CCc1nnc(NC(=O)CN2C(=O)c3ccccc3S2(=O)=O)s1	1.7	-13.9	4.9	1.3	0.7	-5.0
Cc1cccc(NC(=O)c2cnc3scc(C)n3c2=O)c1	-3.0	0.6	-12.7	nt	29.1	-4.0
SMILES	PostGolgi yeast	tolC growth inh	HePTP inh	PLAP activator	PostGolgi ctrl	E coli WT exp
CCOC(=O)c1ccc(-n2c(C)cc(/C=N/n3cnnc3)c2C)cc1	nt	nt	4.3	nt	nt	nt
COc1cc(C=O)c(Br)cc1OC1CCCC1	3.4	nt	nt	0.9	33.7*	3.0
CCCC(=O)Nc1ccc(-c2nc3cc(C)ccc3o2)cc1	2.0	-4.2	-1.2	1.3	30.2*	-1.0
Cc1cc(C)nc(Nc2ccc(N3CCCC3)cc2)n1	8.1	-7.4	-10.8	1.2	-8.5	-8.0
CCOCCOC(=O)C1=C(C)NC2=C(C(=O)CCC2)C1c1cc(Br)c(O)c(OCC)c1 (stereo not given)	nt	nt	5.6	nt	nt	nt
CSc1nc(N)nc(SCCS(=O)(=O)c2ccc(Cl)cc2)c1C#N	1.8	47.5	-14.0	nt	57.6*	-24.0
CCNc1sc(C(=O)c2cccs2)c(N)c1-c1nc2ccccc2s1	1.1	9.4	10.0	1.1	36.3*	-13.0
